Assay results as given in ChEMBL document CHEMBL1144212, “Design and synthesis of 3-pyrazolyl-thiophene, thieno[2,3-d]pyrimidines as new bioactive and pharmacological activities” (Bioorg Med Chem Lett, 2008).

Legend:
Rattus norvegicus [1] = experiment: Gastrointestinal toxicity in carrageenan-induced albino rat hind paw edema model assessed as induction of ulcerogenicity at 15 mg/kg, po; assay type: organism-based; design: dose 15 mg/kg, route oral; conditions: in vivo
Rattus norvegicus [2] = experiment: Antiinflammatory activity against carrageenan-induced albino rat hind paw edema model assessed as edema rate at 15 mg/kg, po administered 1 hr before carrageenan challenge measured after 2 hrs; assay type: functional
Summary of the method: (§1)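 Albino rats of both sexes were fasted 18 h, five per group. Dosing was 15 mg/kg orally as an aqueous suspension (tween-80/water vehicle), 1 h before subplantar 0.1 mL 1% w/v carrageenin in the left hind paw. Paw volume was measured by mercury plethysmometer before injection, then hourly for 4 h. Edema rate = (Vt − Vo)/Vo.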

Rattus norvegicus [3] = experiment: Antiinflammatory activity against carrageenan-induced albino rat hind paw edema model assessed as edema rate at 15 mg/kg, po administered 1 hr before carrageenan challenge measured after 3 hrs; assay type: functional; summary of the method: as §1
Fusarium equiseti = experiment: Antifungal activity against Fusarium equiseti (Corda) Sacc after 48 hrs by poisoned-food technique; assay type: functional; design: concentration or dose not given beside the values
Mus musculus [4] = experiment: Analgesic activity in Swiss albino mouse at 20 mg/kg, po assessed as reaction time after 30 mins by hot plate method; assay type: functional
Summary of the method: (§2)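 Swiss albino mice of both sexes (25–30 g), kept at 22 °C on a 12 h light/dark cycle, in groups of five. Given 20 mg/kg orally as an aqueous suspension; aspirin reference at 20 mg/kg orally. Hot plate at 53 °C. Reaction time (placement to hind-paw licking or jumping) was taken before dosing and at 15, 30, 60 and 90 min; 60 s cut-off.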

Rattus norvegicus [5] = experiment: Antiinflammatory activity against carrageenan-induced albino rat hind paw edema model at 15 mg/kg, po administered 1 hr before carrageenan challenge measured after 4 hrs relative to indomethacin; assay type: functional
Rattus norvegicus [6] = experiment: Antiinflammatory activity against carrageenan-induced albino rat hind paw edema model assessed as edema rate at 15 mg/kg, po administered 1 hr before carrageenan challenge measured after 4 hrs; assay type: functional; summary of the method: as §1
Mus musculus [7] = experiment: Analgesic activity in Swiss albino mouse at 20 mg/kg, po assessed as reaction time after 90 mins by hot plate method; assay type: functional; summary of the method: as §2
Rattus norvegicus [8] = experiment: Antiinflammatory activity against carrageenan-induced albino rat hind paw edema model at 15 mg/kg, po administered 1 hr before carrageenan challenge measured after 2 hrs relative to indomethacin; assay type: functional
Bacillus cereus = experiment: Antibacterial activity against Bacillus cereus BTCC19 after 48 hrs by disc diffusion method; assay type: functional
Summary of the method: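 Disc diffusion on nutrient agar. Compounds were dissolved in DMF at 1 mg/mL, applied per disc. Inhibition zones (mm) were read after 48 h at 28 °C. DMF alone was the negative control; ampicillin was the reference.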

Rattus norvegicus [9] = experiment: Antiinflammatory activity against carrageenan-induced albino rat hind paw edema model at 15 mg/kg, po administered 1 hr before carrageenan challenge measured after 3 hrs relative to indomethacin; assay type: functional
Mus musculus [10] = experiment: Analgesic activity in Swiss albino mouse at 20 mg/kg, po assessed as reaction time after 60 mins by hot plate method; assay type: functional; summary of the method: as §2
Rattus norvegicus [11] = experiment: Antiinflammatory activity against carrageenan-induced albino rat hind paw edema model assessed as edema rate at 15 mg/kg, po administered 1 hr before carrageenan challenge measured after 1 hr; assay type: functional; summary of the method: as §1
Rattus norvegicus [12] = experiment: Antiinflammatory activity against carrageenan-induced albino rat hind paw edema model at 15 mg/kg, po administered 1 hr before carrageenan challenge measured after 1 hr relative to indomethacin; assay type: functional
Shigella dysenteriae = experiment: Antibacterial activity against Shigella dysenteriae AE 14396 after 48 hrs by disc diffusion method; assay type: functional; conditions: read-out: MIC
Salmonella typhi = experiment: Antibacterial activity against Salmonella typhi AE 14612 after 48 hrs by disc diffusion method; assay type: functional, Salmonella enterica subsp. enterica serovar Typhi; conditions: Salmonella enterica, read-out: MIC
Rattus norvegicus [13] = experiment: Antiinflammatory activity against carrageenan-induced albino rat hind paw edema model assessed as edema rate at 10 mg/kg, po administered 1 hr before carrageenan challenge measured after 3 hrs; assay type: functional
Summary of the method: (§3)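 Indomethacin reference group: 10 mg/kg orally as an aqueous suspension, 1 h before carrageenin. Albino rats of both sexes were fasted 18 h, five per group. Edema was induced by subplantar 0.1 mL 1% w/v carrageenin in the left hind paw. Paw volume was read by mercury plethysmometer before injection and hourly for 4 h. Edema rate = (Vt − Vo)/Vo.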

Rattus norvegicus [14] = experiment: Antiinflammatory activity against carrageenan-induced albino rat hind paw edema model assessed as edema rate at 10 mg/kg, po administered 1 hr before carrageenan challenge measured after 2 hrs; assay type: functional; summary of the method: as §3
Rattus norvegicus [15] = experiment: Antiinflammatory activity against carrageenan-induced albino rat hind paw edema model assessed as edema rate at 10 mg/kg, po administered 1 hr before carrageenan challenge measured after 4 hrs; assay type: functional; summary of the method: as §3
Rattus norvegicus [16] = experiment: Antiinflammatory activity against carrageenan-induced albino rat hind paw edema model assessed as edema rate at 10 mg/kg, po administered 1 hr before carrageenan challenge measured after 1 hr; assay type: functional; summary of the method: as §3

| SMILES | Activity (Rattus norvegicus [1]) | Activity (Rattus norvegicus [2]) [%] | Activity (Rattus norvegicus [3]) [%] | inhibition (Fusarium equiseti) [%] | Activity (Mus musculus [4]) [s] | Activity (Rattus norvegicus [5]) [%] | Activity (Rattus norvegicus [6]) [%] | Activity (Mus musculus [7]) [s] | Activity (Rattus norvegicus [8]) [%] | zone of inhibition (Bacillus cereus) [mm] | Activity (Rattus norvegicus [9]) [%] | Activity (Mus musculus [10]) [s] | Activity (Rattus norvegicus [11]) [%] | Activity (Rattus norvegicus [12]) [%] | zone of inhibition (Shigella dysenteriae) [µg/mL] | zone of inhibition (Salmonella typhi) [µg/mL] | Activity (Rattus norvegicus [13]) [%] | Activity (Rattus norvegicus [14]) [%] | Activity (Rattus norvegicus [15]) [%] | Activity (Rattus norvegicus [16]) [%] |
| --- | --- | --- | --- | --- | --- | --- | --- | --- | --- | --- | --- | --- | --- | --- | --- | --- | --- | --- | --- | --- |
| CCOC(=O)c1sc(N)c(C(=O)NN)c1C | Non-toxic | -8.84 | -9.8 | 29.3 | 6.12 | 32.39 | -13.32 | 7.86 | 22.22 | 10 | 29.4 | 6.2 | -13.43 | 37.85 | 6 |  |  |  |  |  |
| CCOC(=O)c1sc2[nH]c(=S)n(N)c(=O)c2c1C |  | -14.54 | -10.58 | 47.6 | 6.6 | 59.99 | -24.67 | 7.16 | 36.54 | 19 | 31.74 | 7.24 | -30.19 | 85.09 | 18 | 17 |  |  |  |  |
| CCOC(=O)c1sc(N)c(C(=O)NNC=O)c1C |  | -38.2 | -29.58 | 65.6 | 6.08 | 76.17 | -31.32 | 4.84 | 96 | 33 | 88.75 | 6.9 | -51.18 | 144.25 | 30 | 34 |  |  |  |  |
| CCOC(=O)c1sc(N)c(C(=O)NNC(N)=S)c1C |  | -37.21 | -29.4 | 28 | 5.44 | 84.19 | -34.62 | 6.14 | 93.52 | 20 | 88.21 | 5.74 | 36.56 | 103.04 | 13 | 28 |  |  |  |  |
| CCOC(=O)c1sc(N)c(C(=O)N2NC(=O)CC2=O)c1C | Non-toxic | -31.04 | -20.9 | 40 | 10.22 | 65.27 | -26.84 | 10.68 | 78.01 | 9 | 65.5 | 12.42 | -26.54 | 74.8 | 12 | 15 |  |  |  |  |
| CC(=O)Oc1ccccc1C(=O)O [ASPIRIN] |  |  |  |  | 6.66 |  |  | 7.78 |  |  |  | 6.56 |  |  |  |  |  |  |  |  |
| CCOC(=O)c1sc(N)c(C(=O)N/N=C/c2ccc(OC)cc2)c1C |  | -1.52 | -3.91 | 28 | 6.42 | 32.32 | -13.29 | 9.06 | 3.82 | 10 | 11.73 | 7.72 | -14.4 | 40.59 |  | 12 |  |  |  |  |
| CCOC(=O)c1sc(N)c(C(=O)NNc2nc(C)cs2)c1C |  | -37.17 | -25.33 | 43.8 | 6.68 | 64.52 | -26.53 | 4.7 | 93.42 | 31 | 75.99 | 6.46 | -45.14 | 127.23 | 28 | 29 |  |  |  |  |
| COc1ccc2c(c1)c(CC(=O)O)c(C)n2C(=O)c1ccc(Cl)cc1 [INDOMETHACIN] |  |  |  |  |  |  |  |  |  |  |  |  |  |  |  |  | -33.33 | -39.79 | -41.12 | -35.48 |
| CCOC(=O)c1sc(NC(C)=O)c(C(=O)OCC)c1C |  | -12.11 | -4 | 36.3 | 7.34 | 12.65 | -5.2 | 6.08 | 30.44 | 11 | 0.12 | 5.96 | -15.03 | 42.36 | 14 | 11 |  |  |  |  |
| CC1(C)S[C@@H]2[C@H](NC(=O)[C@H](N)c3ccccc3)C(=O)N2[C@H]1C(=O)O [AMPICILLIN] |  |  |  |  |  |  |  |  |  | 21 |  |  |  |  | 30 | 24 |  |  |  |  |
| CCOC(=O)c1sc2nc(C)n(N)c(=O)c2c1C |  | -17.93 | -14.65 | 37.5 | 6.46 | 37.06 | -15.24 | 6.7 | 45.06 | 15 | 43.95 | 5.04 | -29.82 | 84.05 | 7 | 15 |  |  |  |  |
| CCOC(=O)c1sc(N)c(C(=O)n2nc(C)cc2C)c1C | Non-toxic | 7.88 | 8.46 |  | 7.72 | 0.61 | -0.25 | 9.78 | 19.8 |  | 25.38 | 7.62 | 2.58 | -7.27 |  |  |  |  |  |  |
